This series is described as follows: Toxicity liver stage against HepG2, at 10uM. In kind it is cell-based. Set-up: test concentration 10 uM, cell line HepG2-A16-CD81EGFP. The settings on record: human, HepG2-A16-CD81EGFP cells; read-out: INHIBITION
Summed up:
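Uninfected HepG2-A16-CD81EGFP cells, 3 × 10^3 per well, 1536-well, plated on prespotted compound at 10 μM final, parasite-free screening media added to match infected plates; puromycin 10 μM positive, DMSO 0.5% negative; run in parallel with 48 h PbLuc assay at 37 °C, 5% CO2; viability by CellTiter-Glo luminescence, normalized to controls.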
As for `CC(C(=O)NCC(C)(C)c1ccc(Br)cc1)n1cncn1` (stereo unspecified), the cytotoxicity at 10 µM is 1.73%.

Take `NC1CCC(n2cc(C(=O)N[C@H]3CCCc4ccccc43)nn2)CC1` (stereo partly specified): the cytotoxicity at 10 µM is -5.71%.

Regarding `CC(=O)N(C)c1nc(CN2CCN(c3nccs3)CC2)cs1`, the cytotoxicity at 10 µM was -12.5%.

`COc1ccc(Oc2cncc(C3CCCN3C(C)=O)n2)cc1` (stereo unspecified): the cytotoxicity at 10 µM worked out at 2.86%.

With `CCOc1ncccc1C(=O)NC1CC(=O)N(CC(F)(F)F)C1` (stereo unspecified), the cytotoxicity at 10 µM was 4.43%.

Consider `CCc1nc(CC2CN(c3ncnc4nc(C)cc(C)c34)CCO2)no1` (stereo unspecified), for which the cytotoxicity at 10 µM was -5.79%.

On to `CC(C)n1ccnc1CN1CCCN(C(=O)c2cscn2)CC1`, for which the cytotoxicity at 10 µM was -1.63%.

As for `c1cnc2[nH]c(C3CCCC3)c(CN3CCCCC3)c2c1`, the cytotoxicity at 10 µM was -26.9%.

For `Cc1ccc(NC2COC3(CCN(CC(C)C)CC3)C2)nn1` (stereo unspecified), the cytotoxicity at 10 µM is -1%.

Consider `CC(C)c1cc(NC(=O)c2cccnc2)[nH]n1`, for which the cytotoxicity at 10 µM is -4.24%.

Turning to `COc1c(C2CCCN2C(=O)c2cnn(C)c2C2CC2)c(C)nn1C` (stereo unspecified), the cytotoxicity at 10 µM was -2.43%.

As for `CCN1CCN(c2ccc(C(=O)NCCOC)cc2F)CC1`, the cytotoxicity at 10 µM turned out to be 1.12%.

Turning to `CC1(C)CN(S(=O)(=O)N2CCOCC2)CC1c1ccccc1` (stereo unspecified), the cytotoxicity at 10 µM turned out to be 1.69%.

Take `CC(C)CNC(=O)C(C)N1CCN(C2CCN(C(C)C)CC2)CC1` (stereo unspecified): the cytotoxicity at 10 µM was -7.09%.

For the compound `Cc1nn(C(C)C)c(C)c1CN1CCC(c2cc(C(C)C)n[nH]2)CC1`, the cytotoxicity at 10 µM was found to be 1.34%.

Turning to `CS(=O)(=O)c1ncc(CN2CCN3CCCC3C2)n1CC1CCCCC1` (stereo unspecified), the cytotoxicity at 10 µM is -4.9%.

Turning to `CC(C)c1cc(N2CCC(N)CC2)n2nccc2n1`, the cytotoxicity at 10 µM is -18.1%.

`Cc1cc(C)n(CC(C)NCCN2CCc3ccccc32)n1` (stereo unspecified): the cytotoxicity at 10 µM was -7.73%.

As for `Cc1ncsc1CCC(=O)N1CCn2cccc2C1c1cccnc1` (stereo unspecified), the cytotoxicity at 10 µM was -9.57%.

For `Cc1ccc(S(=O)(=O)N2C[C@H]3C[C@H](NC(=O)c4ccccn4)[C@H]3C2)cc1`, the cytotoxicity at 10 µM worked out at 64.3%.

With `Cc1nc(NCCO)cc(C(C)Cn2nc(C)c(C)c2C)n1` (stereo unspecified), the cytotoxicity at 10 µM was found to be 4.41%.

As for `CCN1CC2(CCC1=O)CCN(Cc1nncn1C(C)C)CC2`, the cytotoxicity at 10 µM is 8.39%.

On to `COCC(=O)NC(c1ccccc1)c1ccc2c(c1)CCCO2` (stereo unspecified), for which the cytotoxicity at 10 µM is -1.83%.

For the compound `CCn1ncc(Nc2[nH]cnc3nncc2-3)c1C`, the cytotoxicity at 10 µM was determined as 7.29%.

With `CC(=O)c1cnc(NCC2OCCc3ccccc32)nc1C` (stereo unspecified), the cytotoxicity at 10 µM is -48.9%.

On to `CCN(CC)C(=O)CCNC(=O)c1c[nH]c2ccc(OC)cc12`, for which the cytotoxicity at 10 µM came out at 1.86%.

For `O=S(=O)(c1cc(F)ccc1F)N1CCCC1c1ccncc1` (stereo unspecified), the cytotoxicity at 10 µM amounted to 14.3%.

Consider `OCCN1CCCCC1C1OCCO1` (stereo unspecified), for which the cytotoxicity at 10 µM amounted to 6.66%.

For `CCS(=O)(=O)CC(=O)NC(c1ccccc1)C1CCCC1` (stereo unspecified), the cytotoxicity at 10 µM was -137%.

With `Cc1nc(Nc2ccccn2)cc(N2CCN(S(C)(=O)=O)CC2)n1`, the cytotoxicity at 10 µM is 3.96%.

On to `CCC(NS(=O)(=O)c1ccc(C(=O)NC2CC2)cc1)c1cnn(C)c1` (stereo unspecified), for which the cytotoxicity at 10 µM was 7.64%.

On to `CCc1nc(C)sc1CN1CC[C@@](O)(C2CC2)[C@H](C)C1`, for which the cytotoxicity at 10 µM is -10.3%.

Turning to `Cc1nn(C)c(C)c1CC(=O)NCc1ccnc(OC2CCCC2)c1`, the cytotoxicity at 10 µM is -0.883%.

As for `CNc1cccc(C2CN(C(=O)CNS(C)(=O)=O)CCO2)n1` (stereo unspecified), the cytotoxicity at 10 µM was -2.24%.

As to `CCS(=O)(=O)Nc1ccc2c(c1)C1(CCOCC1)CN2C`, the cytotoxicity at 10 µM was -107%.

As to `Cc1noc([C@]23COC[C@H]2CN(C(=O)N2CCCC2)C3)n1`, the cytotoxicity at 10 µM was -103%.

`COCCc1noc(CN2CC(Cc3ccccc3)CC2=O)n1` (stereo unspecified): the cytotoxicity at 10 µM was -7.11%.

Turning to `O=C(NCC(CO)Cc1ccc(Cl)cc1)c1ccncc1Cl` (stereo unspecified), the cytotoxicity at 10 µM is 5.21%.

As for `Cc1ccccc1NC(=O)c1cncc(C2CCNCC2)n1`, the cytotoxicity at 10 µM worked out at 1.54%.

For `O=C(Cc1ccc2c(c1)CCO2)N1CCCC1Cn1cccn1` (stereo unspecified), the cytotoxicity at 10 µM is -149%.

As to `O=C(CCN1CCCC(CC2CC2)(C(=O)O)C1)NC1CCCC1` (stereo unspecified), the cytotoxicity at 10 µM was found to be 18.7%.

As for `O=C(NCC1CCN(Cc2ccsc2)CC1)NC1CC1`, the cytotoxicity at 10 µM was determined as 6.82%.

With `CC(C)(C)c1nnc(CN2CCN(S(C)(=O)=O)CC2)o1`, the cytotoxicity at 10 µM is -4.32%.

For the compound `CS(=O)(=O)NCc1cn2c(n1)CN(C(=O)c1ccc[nH]1)CC2`, the cytotoxicity at 10 µM worked out at 5.69%.

In the case of `Cc1cc(C[C@@H]2COC[C@H]2NCc2ccc(C(C)C)cc2)on1`, the cytotoxicity at 10 µM was -30.4%.

Take `CN(Cc1cnn(C)c1)C(=O)NCCc1ccc2c(c1)OCO2`: the cytotoxicity at 10 µM was -12.4%.

For the compound `CN(C)c1nccc(NCc2cc(-c3ccco3)n[nH]2)n1`, the cytotoxicity at 10 µM came out at 2.27%.

For `Cn1cnc(S(=O)(=O)N2CCO[C@H]3[C@H](OCC4CC4)CC[C@@H]32)c1`, the cytotoxicity at 10 µM was 8.31%.

Regarding `Cn1nc(COc2cncnc2)c2c1CCN(Cc1ccco1)C2`, the cytotoxicity at 10 µM is 9.64%.

On to `N#Cc1cccc(NC(=O)CCn2nc(-c3cccs3)oc2=O)c1`, for which the cytotoxicity at 10 µM is -2%.

For `CC(C)(C)CC(=O)NC[C@H]1OC[C@@H](NC2CCC(F)(F)CC2)[C@@H]1O`, the cytotoxicity at 10 µM is -1.23%.

Regarding `CC(C)N(C)S(=O)(=O)N1CCN(Cc2ccco2)CC1`, the cytotoxicity at 10 µM was -0.796%.

On to `COc1ccccc1S(=O)(=O)NCC(c1cccn1C)N(C)C` (stereo unspecified), for which the cytotoxicity at 10 µM amounted to 1.51%.

Turning to `Cn1c(C(F)(F)F)nn(CCNC(=O)CCc2ccccc2)c1=O`, the cytotoxicity at 10 µM came to 10.7%.

`COc1cccc(-c2cc(C(=O)NCCCn3nc(C)cc3C)[nH]n2)c1`: the cytotoxicity at 10 µM was -5.86%.

`O=C(NC1CCCN(c2ccc(OC(F)F)cc2)C1)c1cnc[nH]1` (stereo unspecified): the cytotoxicity at 10 µM was -2.15%.

Consider `Cc1cccc(CCC(=O)Nc2ccnn2C2CCS(=O)(=O)C2)c1` (stereo unspecified), for which the cytotoxicity at 10 µM worked out at 0.499%.

As to `CC(C)C(=O)N1CCCC1c1nc(N(C)C)ncc1-c1ccc(Cl)cc1` (stereo unspecified), the cytotoxicity at 10 µM came out at 20.1%.

As to `CCCn1cc(-c2cc(-c3cnc(OC)nc3)c(C#N)c(N)n2)c(C)n1`, the cytotoxicity at 10 µM was found to be 2.89%.

Turning to `Cc1cc(C)n(C2CCN(S(=O)(=O)N3CCOCC3)CC2)n1`, the cytotoxicity at 10 µM was found to be 3.88%.

For the compound `CCN(CC(=O)NC)C(=O)c1cc(-c2cccc(Cl)c2)no1`, the cytotoxicity at 10 µM stood at 8.5%.

As for `CCn1cc(C(=O)NCc2ccc3c(c2)OCO3)c(C)n1`, the cytotoxicity at 10 µM amounted to 9.9%.

On to `Cc1noc(C)c1CN1CCO[C@H]2CN(Cc3ccc(F)cc3)C[C@H]21`, for which the cytotoxicity at 10 µM was found to be 1.96%.

In the case of `O=C(c1cc(C2CC2)[nH]n1)N1CCN(c2nccs2)CC1`, the cytotoxicity at 10 µM turned out to be 1.39%.

Consider `CSc1ccccc1C(=O)N1C[C@@H]2CC[C@H]1CN(C(=O)C1CCC1)C2`, for which the cytotoxicity at 10 µM is -6.75%.

Regarding `CC(C)C[C@@H](N)C(=O)N(C)Cc1csc(C(C)C)n1`, the cytotoxicity at 10 µM was -127%.

As to `CC(C)(C)S(=O)(=O)CCNC(=O)c1ccc2ccccc2c1`, the cytotoxicity at 10 µM was 0.995%.

`Cc1cccc(C(=O)N2CCCC[C@]3(C)NC(=O)CCC[C@H]23)n1`: the cytotoxicity at 10 µM was -21.3%.

Regarding `Cc1nn(C)c(Cl)c1C1CCCN1c1ncnc2[nH]ccc12` (stereo unspecified), the cytotoxicity at 10 µM came to 10.9%.

Take `CC(CO)NCc1csc2c1CCCC2` (stereo unspecified): the cytotoxicity at 10 µM is -11.3%.

For `COc1ccc(-c2cc(CN)ccc2F)c(OC)c1OC`, the cytotoxicity at 10 µM is 1.91%.

As for `CN(Cc1ccco1)C(=O)c1cccc(N2CCCC2=O)c1`, the cytotoxicity at 10 µM is -4.5%.

`CNC(=O)N1C[C@@H]2C[C@H](C(=O)Nc3ccccc3)[C@H](C1)O2`: the cytotoxicity at 10 µM is -2.24%.

Take `Cn1ccc(C(=O)N2CCN(c3ccccn3)CC2)cc1=O`: the cytotoxicity at 10 µM was -9.43%.

As to `Cc1ccc(OC2(C(=O)O)CCN(C(=O)c3ccccc3F)CC2)cn1`, the cytotoxicity at 10 µM worked out at 2.75%.

For the compound `FC(F)(F)C1CN(Cc2cnc3c(-c4ccccc4)cnn3c2)CCO1` (stereo unspecified), the cytotoxicity at 10 µM is -2.34%.

For the compound `Cc1cc(C)n(CC2CN(CCOc3ccc(C#N)cc3)CCO2)n1` (stereo unspecified), the cytotoxicity at 10 µM was -6.31%.

`N#Cc1c(F)cccc1N1CCCC(C(=O)Nc2nccs2)C1` (stereo unspecified): the cytotoxicity at 10 µM is 8.92%.

Take `Cc1noc(C)c1CC(=O)NCCc1cccs1`: the cytotoxicity at 10 µM is -0.651%.

For the compound `Cc1nc(C2CCCN(C(=O)c3cc(Cl)c4c(c3)OCO4)C2)no1` (stereo unspecified), the cytotoxicity at 10 µM was -2.09%.

Turning to `Cc1cc(C(N)=O)nc(C2(C)CCCN2Cc2cnn(C)c2C)n1` (stereo unspecified), the cytotoxicity at 10 µM was -20.6%.

Take `COc1cccc(-c2noc(-c3ccc(NCC4CC4)nc3)n2)c1OC`: the cytotoxicity at 10 µM was determined as 6.65%.

Consider `NCC1Cc2cc(-c3cnccn3)cc(Cl)c2O1` (stereo unspecified), for which the cytotoxicity at 10 µM came to 6.82%.

As to `C[S+]([O-])c1nncn1CCCc1ccc(Cl)cc1` (stereo unspecified), the cytotoxicity at 10 µM is -8.64%.

With `Cc1nn(C)c(C)c1-c1cc(-c2cnn(C)c2C2CC2)c(C#N)c(N)n1`, the cytotoxicity at 10 µM is 18%.

As for `COc1ccc(CN(CCC#N)CCN2CCOCC2)c(OC)c1`, the cytotoxicity at 10 µM was -1.39%.

Turning to `CC(C)CNC(=O)CC1OCCc2ccsc21` (stereo unspecified), the cytotoxicity at 10 µM was -3.49%.

With `CCOc1ccccc1CC(=O)N1C[C@H](C2CC2)[C@@H](N)C1`, the cytotoxicity at 10 µM is -2.45%.

In the case of `COc1ccc(OCCc2cc(C3CCN(CC(C)C)C3)n[nH]2)cc1` (stereo unspecified), the cytotoxicity at 10 µM turned out to be 1.97%.

With `Cc1noc(C)c1CN1C(=O)[C@@H]2CC[C@H]1CN(C(=O)c1cscn1)C2`, the cytotoxicity at 10 µM was -10.6%.

For `Cc1ccc(Oc2ncccc2CNS(=O)(=O)N2CCOCC2)cn1`, the cytotoxicity at 10 µM is 9.83%.

As to `Cc1n[nH]c(C)c1CCNC(=O)Nc1ccc(S(C)(=O)=O)cc1`, the cytotoxicity at 10 µM is -5.01%.

Take `Cc1cn2c(=O)c(-c3ccnc(N(C)C4CCCCC4)n3)cnc2s1`: the cytotoxicity at 10 µM was determined as 9.49%.

`O=C1C(Nc2ccc3nccnc3n2)CCN1c1ccccc1` (stereo unspecified): the cytotoxicity at 10 µM was found to be 0.562%.

With `C1CC(CN2CCc3c(nnn3CC3CC3)C2COCC2CC2)C1` (stereo unspecified), the cytotoxicity at 10 µM was 7.61%.

With `Cc1cc(S(=O)(=O)Nc2onc(C)c2C)c(C)s1`, the cytotoxicity at 10 µM was -4.96%.

The record behind these values is ChEMBL document CHEMBL4513216, “Probing the Open Global Health Chemical Diversity Library for Multistage-Active Starting Points for Next-Generation Antimalarials” (ACS Infect Dis, 2020).
